Assay type in all cases: functional, cell-based
In assay [1] the target is Trace amine-associated receptor 1 (Mus musculus, UniProt Q923Y8). Kind of assay: Activity at mouse TAAR1 expressed in HEK293 cells assessed as cAMP production. The procedure, abridged:
(§1)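 HEK293 cells stably expressing rat or mouse TAAR1, kept in fresh medium ≥2 h, harvested in KRH, preincubated 20-30 min with 200 µM IBMX. Cells boiled 20 min in acetate buffer. cAMP in cleared lysate read by EFC luminescence kit (18 h dark). Responses given as % of T1AM. EC50 from concentration-response fit, mean ± SEM of N independent triplicate runs.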
(Cyclic AMP is a second messenger, typically raised through Gs and lowered through Gi signalling.)

Assay [2] deals with Trace amine-associated receptor 1 (Rattus norvegicus, UniProt Q923Y9). As to the kind of experiment: Activity at rat TAAR1 expressed in HEK293 cells assessed as cAMP production. The gist of the method:
as §1

For assay [3], the target named is Trace amine-associated receptor 1 (Mus musculus) (UniProt Q923Y8). As to the kind of experiment: Efficacy at mouse TAAR1 expressed in HEK293 cells assessed as stimulation of cAMP production at 10 uM relative to 3-iodothyronamine.
Trace amine-associated receptor 1 (Mus musculus), sequence (Q923Y8 whole entry, the tested form may be a part): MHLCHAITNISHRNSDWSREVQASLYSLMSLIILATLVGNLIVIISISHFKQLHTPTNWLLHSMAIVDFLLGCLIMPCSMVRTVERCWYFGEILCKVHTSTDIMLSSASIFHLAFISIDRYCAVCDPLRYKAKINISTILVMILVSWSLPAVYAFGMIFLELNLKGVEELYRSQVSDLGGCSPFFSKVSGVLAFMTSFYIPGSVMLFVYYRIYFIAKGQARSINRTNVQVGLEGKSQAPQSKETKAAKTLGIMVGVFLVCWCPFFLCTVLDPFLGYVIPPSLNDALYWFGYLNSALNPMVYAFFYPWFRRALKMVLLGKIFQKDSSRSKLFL
For assay [4], the target named is Trace amine-associated receptor 1 (Rattus norvegicus) (UniProt Q923Y9). Kind of assay: Efficacy at rat TAAR1 expressed in HEK293 cells assessed as stimulation of cAMP production at 10 uM relative to 3-iodothyronamine.
Trace amine-associated receptor 1 (Rattus norvegicus), sequence (Q923Y9 whole entry, the tested form may be a part): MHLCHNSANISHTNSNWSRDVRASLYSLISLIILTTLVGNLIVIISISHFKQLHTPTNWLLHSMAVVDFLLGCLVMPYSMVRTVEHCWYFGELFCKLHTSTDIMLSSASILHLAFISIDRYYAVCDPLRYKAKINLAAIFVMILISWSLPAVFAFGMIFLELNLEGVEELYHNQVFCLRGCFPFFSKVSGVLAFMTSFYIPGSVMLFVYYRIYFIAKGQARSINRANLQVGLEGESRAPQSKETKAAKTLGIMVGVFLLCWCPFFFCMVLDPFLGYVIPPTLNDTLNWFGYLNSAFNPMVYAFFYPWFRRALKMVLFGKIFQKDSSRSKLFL
Assay [5] addresses Trace amine-associated receptor 1 (Mus musculus) (UniProt Q923Y8). As to the kind of experiment: Antagonist activity at mouse TAAR1 expressed in HEK293 cells at 10 uM assessed as inhibition of 3-iodothyronamine-induced cAMP production. On the set-up: scale not given: the % may be the effect or the level left. The procedure, abridged: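 Cells harvested in Krebs-Ringer-HEPES, preincubated 20-30 min with 200 µM IBMX, then exposed 1 h at 37 °C in KRH with 133 µM IBMX plus test compound at 10 µM (DMSO vehicle; forskolin 10 µM control). Cells lysed by boiling; cAMP measured by enzyme-fragment-complementation luminescence.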

Experimental findings from ChEMBL document CHEMBL1143684, “Exploring the structure-activity relationship of the ethylamine portion of 3-iodothyronamine for rat and mouse trace amine-associated receptor 1” (J Med Chem, 2007) are described below.

Bounds are passed on as bounds.

Trace amine-associated receptor 1 (Mus musculus, UniProt Q923Y8), sequence (Q923Y8 whole entry): as the sequence (Q923Y8 whole entry, the tested form may be a part) above
Trace amine-associated receptor 1 (Rattus norvegicus, UniProt Q923Y9), sequence (Q923Y9 whole entry): as the sequence (Q923Y9 whole entry, the tested form may be a part) above

Broadly, the EC50 is the concentration giving half of the maximal effect. What is called Emax is the greatest response seen or fitted, relative to the assay's reference. On to `COc1ccc(C(CN)c2ccccc2)c2ccccc12` (configuration not stated), for which the EC50 in assay [1] is over 1 µM; in assay [2], 0.27 µM. In addition, the Emax in assay [3] is 14%; in assay [4] it was 71%.
For the compound `NCCc1ccc(Oc2ccccc2)c2ccccc12`, the EC50 worked out at 0.101 µM in assay [1] and 0.026 µM in assay [2]. Further, the Emax in assay [3] came to 104%; in assay [4], 113%.
Turning to `NCC(c1ccccc1)c1ccc(Oc2ccccc2)c2ccccc12` (configuration not stated), the values for the EC50 in assay [1] and in assay [2] were over 1 µM and 0.052 µM, respectively. Besides, the Emax in assay [3] stood at 0%; in assay [4], 100%.
For `NCC(Cc1ccccc1)c1ccc(Oc2ccccc2)cc1` (configuration not stated), the EC50 in assay [1] was over 1 µM; in assay [2], 0.14 µM. Also, the Emax in assay [3] came out at 31%; in assay [4], 92%.
For `NCC(c1ccccc1)c1ccc(O)c2ccccc12` (configuration not stated) the same measures were over 1 µM, 0.716 µM, 14% and 89%.
As to `NCCc1ccc(Oc2ccccc2)cc1`, the 50% effective concentration (EC50) in assay [1] worked out at 0.42 µM; in assay [2], 0.063 µM. Also, the Emax in assay [3] came to 85%; in assay [4] it was 93%.
As for `NCCc1ccc(Oc2ccc(O)cc2)c(I)c1`, the 50% effective concentration (EC50) in assay [1] was 0.314 µM; in assay [2] it was 0.033 µM. Further, the Activity in assay [5] came out at 30%. The Emax in assay [3] and in assay [4] was 100% each time.
`NCC(c1ccccc1)c1cccc(Oc2ccccc2)c1` (configuration not stated): the EC50 was over 1 µM in assay [1] and 0.019 µM in assay [2]. Further, the Emax in assay [3] came out at 15%; in assay [4] it was 131%.
As for `CC(CN)c1ccc(Oc2ccccc2)cc1` (configuration not stated), the EC50 was over 1 µM in assay [1] and 0.25 µM in assay [2]. Further, the figures for the maximal effect (Emax) in assay [3] and in assay [4] were 72% and 94%, respectively.
`CC(C)(CN)c1ccc(Oc2ccccc2)cc1`: the EC50 in assay [1] and in assay [2] was over 1 µM each time. The Emax in assay [3] stood at 18%; in assay [4], 13%.
On to `NCC(c1ccccc1)c1ccc(Oc2ccccc2)cc1` (configuration not stated), for which the EC50 in assay [1] is over 1 µM; in assay [2], 0.028 µM. Further, the values for the maximum response (Emax) in assay [3] and in assay [4] were 35% and 103%, respectively.
For `C#CC(CN)c1ccc(Oc2ccccc2)cc1` (configuration not stated), the EC50 amounted to 0.929 µM in assay [1] and 0.041 µM in assay [2]. Besides, the results for the Emax in assay [3] and in assay [4] were 79% and 105%, respectively.
For `NCC(C#Cc1ccccc1)c1ccc(Oc2ccccc2)cc1` (configuration not stated) the same measures were over 1 µM, 0.062 µM, 2% and 119%.
For `CN(C)CCCNC(=O)c1ccc(Oc2ccccc2)cc1` the same measures were over 1 µM, over 1 µM, 0% and 2%.
